Measured values: publication PMC6872935 (Nature materials, 2019)

Experiments:
[1] = Ex vivo CEST MRI of organs; assay type: in vivo, NU/J nude mice; conditions: 0.2 mmol/kg i.v.; 2 h p.i. for Olsa-RVRR, 0.5 h p.i. for olsalazine; n=4 mice
Outline: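 Female nude mice carried s.c. HCT116 (left flank) and LoVo (right flank) xenografts of 100-200 mm³. They received 0.2 mmol/kg test compound i.v. in PBS with 1% DMSO and were killed at 2 h or 30 min. Major organs were placed in PBS in a sealed well plate for CEST imaging. Signal was computed as MTR_asym, expressed relative to muscle; mean±SD, n=4.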

HCT116 tumor [2] = assay: Anti-tumor treatment response; assay type: in vivo, NU/J nude mice; conditions: 0.1 mmol/kg i.v., Q3D×8, n=4 mice
Outline: (§1)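 At 50–100 mm³, mice were randomised into three groups (n=4). Groups received i.v. 0.1 mmol/kg test compound, parent drug or PBS, all in 1% DMSO, every 3 days (Q3D×8). Caliper volume = (smallest dimension)² × largest × 0.5. Day-33 volumes were expressed relative to PBS.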

HCT116 cells [3] = assay: CEST MRI of incubated cells; assay type: cell-based, human; conditions: 500 μM, 3 h; for CEST signal, fold less compared to Olsa-RVRR: after subtracting values of non-treated cells; for OlsaCEST signal, fold larger compared to free olsalazine: in vitro
[4] = Mouse body weight during treatment; assay type: in vivo, NU/J nude mice; conditions: 0.1 mmol/kg i.v., Q3D×8, n=4 mice
Outline: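 Female NU/J nude mice, 6-8 weeks old, carried s.c. xenografts of 1×10⁶ HCT116 (left flank) and 1×10⁶ LoVo (right flank) cells. Repeated i.v. dosing (QD3×8) began after tumor cell injection, with a PBS control group. Body weight was recorded over time and reported as mean±SD, n=4 mice.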

[5] = system: DNA methyltransferase (DNMT); assay: DNMT activity/inhibition assay kit on nuclear extracts of treated cells; assay type: cell-based, human; conditions: HCT116 cells, 500 μM for 3 h, measured 48 h later, n=3
Outline: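 5×10⁶ HCT116 cells were incubated 3 h at 37 °C with or without 500 μM test compound, washed three times and cultured in fresh McCoy's 5A. After 48 h, nuclear proteins were extracted with a kit and quantified by Bradford assay. DNMT activity was measured with an activity/inhibition kit using 8 μg nuclear protein per well.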

HCT116 cells [6] = assay: Cell viability, acridine orange/propidium iodide counting; assay type: cell-based, human; conditions: 48 h incubation
LoVo tumor = assay: Anti-tumor treatment response; assay type: in vivo, NU/J nude mice; conditions: 0.1 mmol/kg i.v., Q3D×8, n=4 mice
Outline: as §1

HCT116 tumor [7] = assay: In vivo CEST MRI of tumor xenograft; parameters: species or system NU/J nude mice; conditions: 0.2 mmol/kg i.v.; no significant difference between HCT116 and LoVo tumors
Outline: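 Female NU/J nude mice bore s.c. HCT116 (left flank) and LoVo (right flank) xenografts, 1×10⁶ cells each. At 100–200 mm³, mice received i.v. 0.2 mmol/kg test compound or parent drug in PBS with 1% DMSO. Serial CEST MRI over 24 h at 11.7 T used RARE, TR/TE 5,000/3.7 ms, B₁ 3.6 μT, t_sat 4 s, and offsets ±7.4–12.6 ppm. The 0 h MTR_asym was subtracted; n=4 mice.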

[8] = In vitro CEST MRI of solutions; assay type: physicochemical; conditions: 11.7 T, 37 °C
Outline: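 Compound (0.625–10 mM) was dissolved in 10 mM PBS and titrated with 3 M HCl/NaOH to pH 5.0–8.0. Samples in 1 mm capillaries were held at 37 °C at 11.7 T. RARE CEST used TR/TE 6,000/5 ms, B₁ 3.6 μT, and offsets −12 to 12 ppm in 0.3 ppm steps. B₀ was WASSR-corrected. MTR_asym was computed from ±Δω signals over S₀; exchange rate came from QUESP across saturation powers.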

LoVo cells = assay: 3D-SIM super-resolution fluorescence imaging of cells; assay type: cell-based, human; conditions: 8 μM, 3 h
Outline: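 Cells were incubated 3 h with 8 μM Alexa-conjugated test probe or free Alexa 488 dye, then washed three times with PBS. They were fixed in 4% paraformaldehyde for 10 min, washed again and mounted with DAPI-containing medium. 3D-SIM used 405 nm (DAPI) and 488 nm (Alexa 488) excitation. Experiments were repeated three times.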

HCT116 and LoVo tumors = assay: 3D-SIM imaging of resected tumors; assay type: in vivo, NU/J nude mouse; conditions: 50 nmol i.v., tumors resected at 2 h post-injection
Outline: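 Female NU/J nude mice, 6-8 weeks old, carried s.c. xenografts of 1×10⁶ HCT116 and 1×10⁶ LoVo cells. Each received 50 nmol of test compound or free Alexa 488 i.v.; tumors were resected at 2 h. Tissue was formalin-fixed overnight, cryoprotected overnight in 30% w/v sucrose at 4 °C, OCT-embedded, cut at 10 μm and DAPI-mounted. Imaging used 405/488 nm excitation.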

HCT116 cells [9] = assay: 3D-SIM super-resolution fluorescence imaging of cells; assay type: cell-based, human; conditions: 8 μM, 3 h
Outline: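 Cells were exposed for 3 h to 8 μM test compound or free Alexa 488, PBS-washed, fixed 10 min in 4% paraformaldehyde and mounted in DAPI-containing medium. Super-resolution images were acquired with simultaneous 405 nm (DAPI) and 488 nm (Alexa 488) excitation. Experiments were repeated three times.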

[10] = TEM and DLS of nanoparticle formation; assay type: physicochemical; conditions: 250 μM GSH + 0.5 nmol U-1 furin, 12 h, furin buffer
Outline: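 25 μM test compound was incubated 12 h in furin buffer with 250 μM GSH and 0.5 nmol U⁻¹ furin. The resulting particles were examined by TEM, and their size distribution was measured by DLS.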

furin = furin (Homo sapiens, UniProt P09958); assay: Furin-controlled condensation in solution followed by HPLC; assay type: biochemical; conditions: 25 μM, 250 μM GSH + 0.5 nmol U-1 furin, 12 h, 37 °C
Outline: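 25 μM test compound was incubated with 250 μM GSH at 37 °C, pH 7.4. Reduction alone ran 2 h; with 0.5 nmol U⁻¹ furin added, incubation ran 12 h. Reduced, cleaved and condensed products were followed by HPLC. Conversion to dimer was tracked as a function of time.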

furin, sequence (P09958 108-595 limits assumed): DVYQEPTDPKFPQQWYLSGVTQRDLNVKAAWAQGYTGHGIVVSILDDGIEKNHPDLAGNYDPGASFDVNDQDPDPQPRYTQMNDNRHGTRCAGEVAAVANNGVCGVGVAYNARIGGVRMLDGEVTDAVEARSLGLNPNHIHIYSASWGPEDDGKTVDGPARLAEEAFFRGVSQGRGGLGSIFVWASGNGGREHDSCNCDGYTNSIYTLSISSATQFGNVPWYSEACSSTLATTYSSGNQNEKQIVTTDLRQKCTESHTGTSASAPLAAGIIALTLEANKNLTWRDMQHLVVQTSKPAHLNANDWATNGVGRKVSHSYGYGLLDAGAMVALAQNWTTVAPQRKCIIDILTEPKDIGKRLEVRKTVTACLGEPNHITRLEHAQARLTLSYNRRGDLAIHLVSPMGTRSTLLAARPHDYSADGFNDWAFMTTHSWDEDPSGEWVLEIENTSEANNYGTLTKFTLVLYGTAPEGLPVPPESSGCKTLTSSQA

For `O=C(O)c1cc(/N=N/c2ccc(O)c(C(=O)O)c2)ccc1O` [olsalazine], the “organ distribution of OlsaCEST signal ex vivo” value [1] was “both tumor sites showed comparable CEST signals”, the “average tumor volume at day 33 compared to PBS control group set at 100%” value (HCT116 tumor [2]) was ~ 88% and the “OlsaCEST signal versus non-incubated cells” value (HCT116 cells [3]; p>0.05) was “no significant difference between free olsalazine-incubated cells and non-incubated cells”. For the same compound, the body weight [4] was “did not show any significant differences in body weight”, the DNMT inhibition [5] was “no significant DNMT inhibition” and the “dose to obtain a toxic effect comparable to Olsa-RVRR at 125 μM” value (HCT116 cells [6]) was 2.5 mM. For the same compound, the “fold dose increase needed versus Olsa-RVRR for comparable toxic effect” value (HCT116 cells [6]) was 20 fold, the “average tumor volume at day 33 compared to PBS control group set at 100%” value (LoVo tumor) was 86% and the “maximum OlsaCEST intensity in tumors at 0.5 h p.i.” value (HCT116 tumor [7]) was ~ 1.8%. For the same compound, the “CEST peak offset from the water proton signal” value ([8]; 10 mM in PBS) was ~ 9.8 ppm and the “proton exchange rate (kex)” value ([8]; 10 mM, pH 7.4, QUESP method) was 697 Hz.

In the case of “Ac-Arg-Val-Arg-Arg-Cys(StBu)-Lys(Alexa 488)-2-cyanobenzothiazole [Alexa-RVRR]”, the “intracellular green fluorescence (3D-SIM)” value (LoVo cells) is reported as “much less”, the “green fluorescent nanoparticles in tumors (3D-SIM)” value (HCT116 and LoVo tumors) is reported as “much higher quantity of green fluorescent nanoparticles” and the “intracellular green fluorescence (3D-SIM)” value (HCT116 cells [9]) is reported as “clustering of green fluorescent nanoparticles”.

In the case of “Ac-Arg-Val-Arg-Arg-Cys(StBu)-Lys(olsalazine) [CTR2]”, the “nanoparticle formation with GSH and furin (TEM)” value [10] is reported as “no nanoparticles were formed”, the “CEST signal, fold less compared to Olsa-RVRR” value (HCT116 cells [3]) is reported as 5.2 fold and the “OlsaCEST signal, fold larger compared to free olsalazine” value (HCT116 cells [3]) is reported as 2.3 fold. The DNMT inhibition [5] was “no significant DNMT inhibition” and the “furin cleavage of the reduced compound” value (furin) was “cleaved to cleaved CTR2 without condensation”.

For RKRCRV [CTR1], the “nanoparticle formation with GSH and furin (TEM)” value [10] was “no nanoparticles were formed”, the “CEST signal, fold less compared to Olsa-RVRR” value (HCT116 cells [3]) was 4.4 fold and the “OlsaCEST signal, fold larger compared to free olsalazine” value (HCT116 cells [3]) was 2.8 fold. For the same compound, the DNMT inhibition [5] was “no significant DNMT inhibition” and the “furin cleavage of the reduced compound” value (furin) was “could not be further cleaved”.
